One test relates to J774. Nature of the test: Concentration that inhibits the cell division by 50% after 72 h. The format is functional. The conditions noted are these: Mus musculus, J774, 72 h; read-out: ED50 (the source's name). In a few lines:
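J774.2 murine macrophage-like cells (3×10^5 per 60-mm plate) incubated with a range of compound concentrations; viable cell number counted by Coulter counter after 72 h. ED50 taken as the concentration inhibiting cell division by 50%. Compounds dissolved in DMSO, final DMSO at most 0.2%.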

Test [1] is described as follows: Relative initial slope of the compound. The format is functional. In a few lines: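 Calf brain microtubule protein, purified by two cycles of temperature-dependent assembly-disassembly. Assembly ran in 0.1 M MES, 1 mM EGTA, MgCl2 and 3 M glycerol, pH 6.6, at 35 °C and was followed by turbidity at 350 nm. Assembly extent and initial slope were expressed relative to taxol. DMSO vehicle was at most 1% final.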

The test system of another test is Tubulin (Bos taurus). Put plainly: Effect of compound on assembly property of microtubule protein. 1.5 mg/mL MTP + 15 uM compound.

Data on four compounds can be found in ChEMBL document CHEMBL1127737, “Characterization of two taxol photoaffinity analogues bearing azide and benzophenone-related photoreactive substituents in the A-ring side chain” (1994).

The structures appear in SMILES notation.

Turning to `CC(=O)O[C@H]1C(=O)[C@@]2(C)[C@H]([C@H](OC(=O)c3ccccc3)[C@]3(O)C[C@H](OC(=O)[C@H](O)[C@@H](NC(=O)c4ccc(N=[N+]=[N-])cc4)c4ccccc4)C(C)=C1C3(C)C)[C@]1(OC(C)=O)CO[C@@H]1C[C@@H]2O`, the EC50 with J774 was found to be 0.28 µM. In addition, the Relative initial slope in test [1] was 84.
Take `CC(=O)O[C@H]1C(=O)[C@@]2(C)[C@H]([C@H](OC(=O)c3ccccc3)[C@]3(O)C[C@H](OC(=O)[C@H](O)C(NC(=O)c4ccc(C(=O)c5ccccc5)cc4)c4ccccc4)C(C)=C1C3(C)C)[C@]1(OC(C)=O)CO[C@@H]1C[C@@H]2O` (stereo not given in full): the EC50 in the test on J774 amounted to 1.5 µM. In test [1], this compound had a Relative initial slope of 15. Further, the Assembly in the test with Tubulin (Bos taurus) was 39%.
For `Nc1nc2c(ncn2[C@@H]2O[C@H](COP(=O)(O)OP(=O)(O)OP(=O)(O)O)[C@@H](O)[C@H]2O)c(=O)[nH]1` [GUANOSINE TRIPHOSPHATE], the Relative initial slope in test [1] amounted to 65. Besides, the Assembly in the test on Tubulin (Bos taurus) is 70%.
As to `CC(=O)O[C@H]1C(=O)[C@@]2(C)[C@H]([C@H](OC(=O)c3ccccc3)[C@]3(O)C[C@H](OC(=O)[C@H](O)[C@@H](NC(=O)c4ccccc4)c4ccccc4)C(C)=C1C3(C)C)[C@]1(OC(C)=O)CO[C@@H]1C[C@@H]2O` [PACLITAXEL], the EC50 in the test on J774 worked out at 0.09 µM. The compound further registered a Relative initial slope in test [1] of 100. The Assembly with Tubulin (Bos taurus) is given as 100%.
